According to ChEMBL document CHEMBL1148140, “Isolation of streptonigrin and its novel derivative from Micromonospora as inducing agents of p53-dependent cell apoptosis” (J Nat Prod, 2002):
pIC50: −log10 of the molar value. Activity calls are given as the source filed them. The rule behind the calls is not given here.

Columns and labels:
SH-SY5Y [1] = assay: Cytotoxicity against human SH-SY5Y cells overexpressing dominant negative mutant of p53; assay type: functional, cell-based
Procedure, shortened: (§1)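 Viability by MTS tetrazolium reduction. Neuroblastoma SH-SY5Y and SH-SY5Y-5.6 lines (HA-tagged 91-aa mini p53) were seeded the day before at 10⁵ cells/mL in RPMI with hygromycin 0.1 mg/mL. Exposure was 24 h; MTS was added at hour 20 (final 0.04 mg/well) for 4 h at 37 °C. Dose-response was run on reproducible hits.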

SH-SY5Y [2] = assay: Cytotoxicity against human wild type SH-SY5Y cells; assay type: functional, cell-based; procedure, shortened: as §1
SH-SY5Y [3] = assay: Cytotoxicity against human wild type SH-SY5Y cells upto 100 uM; assay type: functional, cell-based; procedure, shortened: as §1
SH-SY5Y [4] = assay: Cytotoxicity against human SH-SY5Y cells overexpressing dominant negative mutant of p53 upto 100 uM; assay type: functional, cell-based; procedure, shortened: as §1
SH-SY5Y [5] = assay: Induction of apoptosis in human SH-SY5Y cells assessed as DNA ladder activity; assay type: functional, cell-based
SH-SY5Y [6] = assay: Induction of apoptosis in human SH-SY5Y cells assessed as nuclear accumulation of p53; assay type: functional, cell-based
SH-SY5Y [7] = assay: Selectivity ratio of IC50 for human SH-SY5Y cells overexpressing dominant negative mutant of p53 to IC50 for human wild type SH-SY5Y cells; assay type: functional

Work on `C[C@H]1CNCCN1S(=O)(=O)c1cccc2cnccc12` yielded a pIC50 (SH-SY5Y [1]) of 4.10 and a pIC50 (SH-SY5Y [2]) of 4.40.

In the case of `CC(C)/C=c1\[nH]c(=O)/c(=C/c2ccccc2)[nH]c1=O`, the Activity (SH-SY5Y [3]) was “inactive” and the Activity (SH-SY5Y [4]) was “inactive”.

For `CC(C)/C=c1\c(=O)[nH]/c(=C\c2ccccc2)c(=O)n1C`, the Activity (SH-SY5Y [3]) was “inactive” and the Activity (SH-SY5Y [4]) was “inactive”.

Work on `COC1=C(NC(C)C(C)=O)C(=O)c2nc(-c3nc(C(=O)O)c(C)c(-c4ccc(OC)c(OC)c4O)c3N)ccc2C1=O` (stereo not drawn) yielded a pIC50 (SH-SY5Y [1]) of 4.12 and a pIC50 (SH-SY5Y [2]) of 6.05.

In the case of `COC1=C(N)C(=O)c2nc(-c3nc(C(=O)O)c(C)c(-c4ccc(OC)c(OC)c4O)c3N)ccc2C1=O` [STREPTONIGRIN], the Activity (SH-SY5Y [5]) was “Active”, the pIC50 (SH-SY5Y [1]) was 5.34 and the Activity (SH-SY5Y [6]) was “Active”. The “Ratio IC50” value (SH-SY5Y [7]) was 92 and the pIC50 (SH-SY5Y [2]) was 7.30.
